Measurements taken from ChEMBL document CHEMBL1152714, “Design, synthesis and biological evaluation of a novel class of anticancer agents: anthracenylisoxazole lexitropsin conjugates” (Bioorg Med Chem, 2009).
Calls of active or inactive are those of the source. The rule behind the calls is not given here.

Assays:
Homo sapiens [1] = organism: Homo sapiens; experiment: Stabilization of human telomeric G-quadruplex DNA assessed as inhibition of duplex formation at 5 uM by ESI-MS study
Outline: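 Time-course ESI-MS was run on a mixture of 5 μM G-quadruplex DNA, 5 μM complementary C-DNA and 5 μM ligand. Ion intensities of single-stranded and duplex DNA were followed as the strands re-hybridized. TMPyP4 was the positive control and no ligand the negative control.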

[2] = Antitumor activity against human NCI60 cells after 48 hrs by SRB assay; format: functional; settings: NCI60, 48 h
Outline: (§1)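 Cells were exposed to the drug continuously for 48 h. Cell viability or growth was estimated with the sulforhodamine B protein assay.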

SF-539 = experiment: Antitumor activity against human SF539 cells overexpressing c-myc after 48 hrs by SRB assay; format: functional; settings: SF-539, 48 h; outline: as §1
HOP-62 = experiment: Antitumor activity against human HOP62 cells overexpressing c-myc after 48 hrs by SRB assay; format: functional; settings: HOP-62, 48 h; outline: as §1
HOP-92 = experiment: Antitumor activity against human HOP92 cells overexpressing c-myc after 48 hrs by SRB assay; format: functional; settings: HOP-92, 48 h; outline: as §1
SNB-75 = experiment: Antitumor activity against human SNB75 cells overexpressing c-myc after 48 hrs by SRB assay; format: functional; settings: SNB-75, 48 h; outline: as §1
[3] = biological target: DNA polymerase I, thermostable (Thermus aquaticus) (UniProt P19821); experiment: Inhibition of Taq polymerase
[4] = biological target: Telomerase reverse transcriptase (Homo sapiens) (UniProt O14746); experiment: Inhibition of telomerase assessed as telomere elongation by TRAP assay
Outline: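 Telomere elongation was assessed by a TRAP assay with gel electrophoresis read-out.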

Mus musculus [5] = experiment: Acute toxicity in ip dosed mouse; format: organism-based; settings: in vivo
Outline: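 Mice given three dose regimens (100, 200 and 400 mg/kg), with animals followed to day 14 and body weight recorded at day 14 for signs of acute toxicity.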

DNA = experiment: Binding affinity to calf thymus DNA at 10 uM by microarray fluorescence experiment; format: nucleic-acid assay; settings: Bos taurus
Outline: (§2)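 DNA was prepared in TE buffer with 10 mM KCl at pH 7.0, to a final concentration of 400 […]. The oligonucleotide was hybridized with Cy3-AP3-dCTP. The ligand was 10 μM in aqueous 25% DMSO. Mixtures were incubated at 37°C for 5 min, then printed on slides. Excitation was at 310, 380, 410 and 485 nm, emission at 530 nm. Slides were read on a microarray scanner at 10 μm resolution.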

Mus musculus [6] = experiment: Toxicity in mouse assessed as weight gain at 200 mg/kg, ip after 14 days; format: organism-based; design: dose 200 mg/kg, route intraperitoneal; settings: in vivo, 336 h
Outline: (§3)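 Acute toxicity was tested in mice at three dose regimens (100, 200 and 400 mg/kg). Body weight was assessed at day 14.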

Homo sapiens [7] = organism: Homo sapiens; experiment: Binding affinity to human DNA at a drug-DNA ratio of 1:1 by fluorescence experiment
Outline: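 Solution fluorescence was measured on histone-free human DNA mixed with the ligand at a 1:1 molar ratio. The shift in λmax was monitored.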

Mus musculus [8] = experiment: Toxicity in mouse assessed as weight gain at 100 mg/kg, ip after 14 days; format: organism-based; design: dose 100 mg/kg, route intraperitoneal; settings: in vivo, 336 h; outline: as §3
Mus musculus [9] = experiment: Toxicity in mouse assessed as weight gain at 400 mg/kg, ip after 14 days; format: organism-based; design: dose 400 mg/kg, route intraperitoneal; settings: in vivo, 336 h; outline: as §3
[10] = Binding affinity to Hurley-oligonucleotide at 10 uM by microarray fluorescence experiment; outline: as §2
NCI-H226 = experiment: Antitumor activity against human NCI-H226 cells overexpressing c-myc after 48 hrs by SRB assay; format: functional; settings: NCI-H226, 48 h; outline: as §1
EKVX = experiment: Antitumor activity against human EKVX cells overexpressing c-myc after 48 hrs by SRB assay; format: functional; outline: as §1
HCC 2998 = experiment: Antitumor activity against human HCC2998 cells overexpressing c-myc after 48 hrs by SRB assay; format: functional; settings: HCC 2998, 48 h; outline: as §1
SF-295 = experiment: Antitumor activity against human SF295 cells overexpressing c-myc after 48 hrs by SRB assay; format: functional; settings: SF-295, 48 h; outline: as §1

Telomerase reverse transcriptase (Homo sapiens), sequence (O14746 whole entry): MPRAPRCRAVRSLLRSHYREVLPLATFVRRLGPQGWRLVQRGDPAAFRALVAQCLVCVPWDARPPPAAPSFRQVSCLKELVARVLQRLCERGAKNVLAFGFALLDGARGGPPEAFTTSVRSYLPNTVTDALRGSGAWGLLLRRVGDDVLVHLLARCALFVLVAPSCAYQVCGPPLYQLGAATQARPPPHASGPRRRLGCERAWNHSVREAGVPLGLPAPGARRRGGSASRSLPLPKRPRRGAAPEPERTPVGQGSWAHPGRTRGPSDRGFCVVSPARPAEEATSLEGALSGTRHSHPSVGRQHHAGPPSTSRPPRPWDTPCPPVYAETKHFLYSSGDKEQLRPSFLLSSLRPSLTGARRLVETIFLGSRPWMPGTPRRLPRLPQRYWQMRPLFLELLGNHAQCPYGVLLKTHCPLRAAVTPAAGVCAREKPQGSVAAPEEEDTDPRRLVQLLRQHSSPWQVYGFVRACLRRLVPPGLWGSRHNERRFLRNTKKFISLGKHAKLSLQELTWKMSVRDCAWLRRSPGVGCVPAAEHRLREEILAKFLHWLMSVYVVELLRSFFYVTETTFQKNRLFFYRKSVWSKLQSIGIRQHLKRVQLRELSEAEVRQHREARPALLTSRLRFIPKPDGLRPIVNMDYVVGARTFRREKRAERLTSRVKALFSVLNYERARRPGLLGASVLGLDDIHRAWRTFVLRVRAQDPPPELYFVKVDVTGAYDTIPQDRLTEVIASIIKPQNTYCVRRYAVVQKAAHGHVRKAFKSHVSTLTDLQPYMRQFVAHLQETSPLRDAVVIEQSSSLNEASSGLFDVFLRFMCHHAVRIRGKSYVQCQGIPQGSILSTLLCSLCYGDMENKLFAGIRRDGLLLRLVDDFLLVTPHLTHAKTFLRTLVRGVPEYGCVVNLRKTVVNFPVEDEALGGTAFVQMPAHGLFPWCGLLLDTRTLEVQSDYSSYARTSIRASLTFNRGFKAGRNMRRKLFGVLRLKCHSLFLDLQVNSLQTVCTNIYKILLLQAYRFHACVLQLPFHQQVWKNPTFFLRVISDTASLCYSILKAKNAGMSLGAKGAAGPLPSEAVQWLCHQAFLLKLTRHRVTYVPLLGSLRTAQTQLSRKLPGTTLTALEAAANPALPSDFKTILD
DNA polymerase I, thermostable (Thermus aquaticus), sequence (P19821 whole entry): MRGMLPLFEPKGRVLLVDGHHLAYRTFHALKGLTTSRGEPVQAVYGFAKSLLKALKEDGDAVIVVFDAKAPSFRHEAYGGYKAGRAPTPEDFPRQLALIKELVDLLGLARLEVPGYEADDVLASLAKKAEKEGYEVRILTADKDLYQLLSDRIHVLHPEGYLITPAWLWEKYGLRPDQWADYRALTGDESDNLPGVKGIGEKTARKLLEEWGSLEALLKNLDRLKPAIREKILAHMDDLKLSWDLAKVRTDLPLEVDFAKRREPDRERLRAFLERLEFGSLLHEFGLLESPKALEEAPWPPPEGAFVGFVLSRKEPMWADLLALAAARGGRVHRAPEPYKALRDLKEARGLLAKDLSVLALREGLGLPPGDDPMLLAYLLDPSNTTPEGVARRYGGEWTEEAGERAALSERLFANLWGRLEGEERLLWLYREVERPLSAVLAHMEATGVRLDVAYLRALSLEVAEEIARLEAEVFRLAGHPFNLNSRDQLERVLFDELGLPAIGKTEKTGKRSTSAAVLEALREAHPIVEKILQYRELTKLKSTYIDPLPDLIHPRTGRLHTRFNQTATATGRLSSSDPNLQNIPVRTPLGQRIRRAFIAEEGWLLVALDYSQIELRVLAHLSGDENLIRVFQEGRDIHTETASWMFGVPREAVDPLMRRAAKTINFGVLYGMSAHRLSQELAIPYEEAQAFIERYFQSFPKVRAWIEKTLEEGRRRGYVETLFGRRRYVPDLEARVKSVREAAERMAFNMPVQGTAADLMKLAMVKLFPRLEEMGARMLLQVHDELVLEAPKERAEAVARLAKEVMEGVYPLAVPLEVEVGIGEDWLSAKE

| SMILES | GI50 ([2]; read-out: GI50) | GI50 ([2]; read-out: pGI50 (converted)) | also measured |
| --- | --- | --- | --- |
| Cc1onc(-c2c3ccccc3c(-c3ccccc3)c3ccccc23)c1C(=O)Nc1cc(C(=O)NCCCN(C)C)n(C)c1 | 0.95 µM | 1.95 µM | Activity (Homo sapiens [1]): Active; GI50 (SF-539): < 0.01 µM; GI50 (HOP-62): 0.0105 µM; GI50 (HOP-92): 0.0631 µM |
| Cc1onc(-c2c3ccccc3c(Br)c3ccccc23)c1C(=O)Nc1cc(C(=O)NCCCN(C)C)n(C)c1 | 8.71 µM | 8.71 µM | GI50 (SNB-75): 0.158 µM |
| Cc1onc(-c2c3ccccc3c(Cl)c3ccccc23)c1C(=O)Nc1cc(C(=O)NCCCN(C)C)n(C)c1 | 1.78 µM | 1.91 µM | Activity (Homo sapiens [1]): Active; Activity [3]: inactive; Activity [4]: Active; GI50 (HOP-92): 0.0933 µM |
| Cc1onc(-c2c3ccccc3cc3ccccc23)c1C(=O)Nc1cc(C(=O)Nc2cc(C(=O)NCCCN(C)C)n(C)c2)n(C)c1 | 10.5 µM | 12.3 µM | Activity (Mus musculus [5]): Non-toxic; Activity (DNA): Active; Activity (Mus musculus [6]): Toxic; Activity (Homo sapiens [7]): Active; Activity (Mus musculus [8]): Toxic; Activity (Mus musculus [9]): Toxic; Activity [10]: Active |
| Cc1onc(-c2c3ccccc3cc3ccccc23)c1C(=O)Nc1cc(C(=O)N(CCCN(C)C)CCCN(C)C)n(C)c1 | 3.89 µM | 3.89 µM | – |
| Cc1onc(-c2c3ccccc3cc3ccccc23)c1C(=O)Nc1cc(C(=O)Nc2cc(C(=O)N(CCCN(C)C)CCCN(C)C)n(C)c2)n(C)c1 | 15.5 µM | 15.5 µM | – |
| C[n+]1ccc(-c2c3nc(c(-c4cc[n+](C)cc4)c4ccc([nH]4)c(-c4cc[n+](C)cc4)c4ccc([nH]4)c(-c4cc[n+](C)cc4)c4nc2C=C4)C=C3)cc1 | – | – | Activity (Homo sapiens [1]): Active |
| Cc1onc(-c2c3ccccc3cc3ccccc23)c1C(=O)Nc1cc(C(=O)NCCCN(C)C)n(C)c1 | 7.94 µM | 7.94 µM | GI50 (HOP-62): 0.407 µM |
| CN(C)CCCNC(=O)c1cc(NC(=O)c2cc(NC(=O)c3onc(-c4c5ccccc5cc5ccccc45)c3C(=O)Nc3cc(C(=O)Nc4cc(C(=O)NCCCN(C)C)n(C)c4)n(C)c3)cn2C)cn1C | 20.4 µM | 20.4 µM | – |
| Cc1onc(-c2c3ccccc3cc3ccccc23)c1C(=O)N(CCCN(C)C)CCCN(C)C | 4.57 µM | 4.9 µM | – |
| CCOC(=O)c1c(-c2c3ccccc3nc3ccccc23)noc1C | 20.4 µM | 20.4 µM | – |
| Cc1onc(-c2c3ccccc3cc3ccccc23)c1C(=O)NCCCN(C)C | 32.4 µM | 32.4 µM | GI50 (NCI-H226): < 0.01 µM |
| Cc1onc(-c2c3ccccc3nc3ccccc23)c1C(=O)Nc1cc(C(=O)Nc2cc(C(=O)NCCCN(C)C)n(C)c2)n(C)c1 | 20.9 µM | 20.9 µM | GI50 (EKVX): 0.661 µM; GI50 (HCC 2998): 0.776 µM; GI50 (SF-295): 0.0302 µM |
